Experiments:
[1] = Antagonist activity at muscarinic M1/M4 receptor in guinea pig lung assessed as effect on tissue contraction; type: functional, Cavia porcellus
[2] = target: T1, Muscarinic acetylcholine receptor M1 (Homo sapiens, UniProt P11229); assay: Displacement of [3H]NMS from human muscarinic M1 receptor expressed in CHO cells by liquid scintillation counter; type: cell-based
T1 sequence (P11229 whole entry): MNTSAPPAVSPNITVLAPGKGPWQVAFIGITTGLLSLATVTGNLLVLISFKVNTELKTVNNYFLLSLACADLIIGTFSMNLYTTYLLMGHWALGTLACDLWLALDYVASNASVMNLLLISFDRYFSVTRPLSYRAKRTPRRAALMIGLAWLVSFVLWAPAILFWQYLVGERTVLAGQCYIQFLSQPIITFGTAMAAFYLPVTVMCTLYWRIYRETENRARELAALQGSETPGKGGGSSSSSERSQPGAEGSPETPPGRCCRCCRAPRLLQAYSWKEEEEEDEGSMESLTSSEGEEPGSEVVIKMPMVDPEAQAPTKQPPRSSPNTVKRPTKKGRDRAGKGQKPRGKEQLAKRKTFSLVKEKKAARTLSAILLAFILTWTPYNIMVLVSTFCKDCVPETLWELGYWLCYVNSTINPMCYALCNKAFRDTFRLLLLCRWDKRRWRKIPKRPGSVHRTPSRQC

[3] = target: T2, Muscarinic acetylcholine receptor M5 (Homo sapiens, UniProt P08912); assay: Displacement of [3H]NMS from human muscarinic M5 receptor expressed in CHO cells by liquid scintillation counter; type: cell-based
T2 sequence (P08912 whole entry): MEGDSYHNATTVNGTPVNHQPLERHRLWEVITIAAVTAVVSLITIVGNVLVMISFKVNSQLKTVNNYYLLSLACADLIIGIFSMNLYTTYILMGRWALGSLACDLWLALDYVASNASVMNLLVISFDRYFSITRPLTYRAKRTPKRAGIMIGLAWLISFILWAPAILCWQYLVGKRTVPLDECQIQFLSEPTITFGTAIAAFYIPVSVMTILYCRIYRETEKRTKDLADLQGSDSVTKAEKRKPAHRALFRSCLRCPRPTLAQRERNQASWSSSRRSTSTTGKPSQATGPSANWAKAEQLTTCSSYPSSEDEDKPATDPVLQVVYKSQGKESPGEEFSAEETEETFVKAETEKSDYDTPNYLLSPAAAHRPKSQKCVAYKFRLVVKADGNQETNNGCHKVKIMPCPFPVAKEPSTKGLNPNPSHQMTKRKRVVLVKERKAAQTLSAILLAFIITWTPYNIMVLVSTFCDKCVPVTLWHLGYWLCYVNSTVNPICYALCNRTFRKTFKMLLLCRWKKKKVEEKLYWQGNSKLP
Outline: (§1)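 Membrane protein was 70 µg/mL for hm2, 50 µg/mL for hm4 and 25 µg/mL for hm5. Incubation was 120 min at room temperature in 25 mM sodium phosphate with 5 mM MgCl2, pH 7.4. GF/C filtration and scintillation counting followed; duplicates.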

[4] = Agonist activity at muscarinic M2 receptor in guinea pig atrium assessed as effect on inotropic activity; type: functional, Cavia porcellus, Cardiac atrium
Outline: (§2)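 Left atria in PSS at 30 °C, paced via platinum electrodes (1 ms, 1 Hz, 5-10 V). Inotropic force recorded isometrically after 2 h equilibration. A cumulative APE reference curve was obtained, then cumulative agonist curves. Responses are expressed as % of the control maximal response.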

[5] = target: T3, Muscarinic acetylcholine receptor M4 (Homo sapiens, UniProt P08173); assay: Displacement of [3H]NMS from human muscarinic M4 receptor expressed in CHO cells by liquid scintillation counter; type: cell-based; outline: as §1
T3 sequence (P08173 whole entry): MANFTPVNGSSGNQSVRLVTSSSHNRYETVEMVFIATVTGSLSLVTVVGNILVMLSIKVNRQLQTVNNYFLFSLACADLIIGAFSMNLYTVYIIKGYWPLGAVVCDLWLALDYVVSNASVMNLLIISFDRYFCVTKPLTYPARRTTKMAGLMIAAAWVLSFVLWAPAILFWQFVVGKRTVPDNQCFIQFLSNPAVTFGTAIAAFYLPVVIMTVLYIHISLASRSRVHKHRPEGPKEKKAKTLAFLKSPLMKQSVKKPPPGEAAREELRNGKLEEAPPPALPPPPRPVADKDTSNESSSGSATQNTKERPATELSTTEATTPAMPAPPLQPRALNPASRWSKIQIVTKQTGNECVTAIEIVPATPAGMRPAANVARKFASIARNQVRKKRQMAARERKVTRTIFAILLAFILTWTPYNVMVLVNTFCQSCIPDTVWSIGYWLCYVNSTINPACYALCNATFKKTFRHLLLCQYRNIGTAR

[6] = species: Cavia porcellus; assay: Intrinsic activity at muscarinic M2 receptor in guinea pig atrium assessed as effect on inotropic activity relative to control; type: tissue-based; details: Cardiac atrium; outline: as §2
[7] = target: T4, Muscarinic acetylcholine receptor M2 (Homo sapiens, UniProt P08172); assay: Displacement of [3H]NMS from human muscarinic M2 receptor expressed in CHO cells by liquid scintillation counter; type: cell-based; outline: as §1
T4 sequence (P08172 whole entry): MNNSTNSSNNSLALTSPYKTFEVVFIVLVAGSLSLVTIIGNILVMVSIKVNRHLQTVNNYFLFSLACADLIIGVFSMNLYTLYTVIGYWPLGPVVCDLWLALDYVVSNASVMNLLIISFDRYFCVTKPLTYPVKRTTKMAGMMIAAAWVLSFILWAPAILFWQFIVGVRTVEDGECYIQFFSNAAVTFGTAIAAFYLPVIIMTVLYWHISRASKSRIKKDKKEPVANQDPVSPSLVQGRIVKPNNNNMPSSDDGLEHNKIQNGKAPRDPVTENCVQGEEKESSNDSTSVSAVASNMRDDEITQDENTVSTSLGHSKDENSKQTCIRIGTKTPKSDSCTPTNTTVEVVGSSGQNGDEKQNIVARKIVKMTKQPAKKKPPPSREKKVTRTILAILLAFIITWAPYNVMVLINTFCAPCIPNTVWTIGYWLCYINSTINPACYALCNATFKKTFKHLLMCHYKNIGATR

[8] = Antagonist activity at muscarinic M1/M4 receptor in New Zealanda white rabbit vas deferens assessed as effect on isometric tissue contraction; type: functional, Oryctolagus cuniculus
Outline: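 Rabbit vas deferens bathed at 30 °C with 10^-6 M yohimbine and 10^-8 M tripitramine to block α2-adrenoceptors and M2 receptors. Electrically stimulated with square-wave pulses (0.1 ms, 2 Hz, 10-15 V) and equilibrated 1 h. Isometric contractions recorded during a cumulative dose-response curve to McN-A-343. Responses are expressed as % of maximal control-curve response, with parallel reference-agonist-only tissues run.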

[9] = target: Muscarinic acetylcholine receptor M3 (Homo sapiens, UniProt P20309); assay: Displacement of [3H]NMS from human muscarinic M3 receptor expressed in CHO cells by liquid scintillation counter; type: cell-based
Chain of Muscarinic acetylcholine receptor M3 (P20309 whole entry): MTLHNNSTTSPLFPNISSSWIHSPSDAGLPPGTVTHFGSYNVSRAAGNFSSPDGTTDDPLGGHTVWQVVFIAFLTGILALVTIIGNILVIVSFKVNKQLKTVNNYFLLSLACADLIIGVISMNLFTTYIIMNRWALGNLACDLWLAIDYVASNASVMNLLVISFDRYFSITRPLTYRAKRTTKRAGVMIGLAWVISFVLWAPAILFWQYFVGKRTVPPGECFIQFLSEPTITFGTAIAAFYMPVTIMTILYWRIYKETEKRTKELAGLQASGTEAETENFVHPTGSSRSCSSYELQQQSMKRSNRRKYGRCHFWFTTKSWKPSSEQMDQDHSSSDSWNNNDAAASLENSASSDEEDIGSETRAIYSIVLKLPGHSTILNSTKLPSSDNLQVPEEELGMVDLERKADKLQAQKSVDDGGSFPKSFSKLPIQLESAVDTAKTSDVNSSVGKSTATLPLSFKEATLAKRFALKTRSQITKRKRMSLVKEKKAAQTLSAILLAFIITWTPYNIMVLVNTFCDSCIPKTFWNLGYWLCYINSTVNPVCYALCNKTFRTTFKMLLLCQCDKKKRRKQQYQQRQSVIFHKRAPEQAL

[10] = Antagonist activity at muscarinic M3 receptor in guinea pig ileum assessed as effect on tissue tension changes; type: functional, Cavia porcellus
Outline: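 Guinea pig ileum with isotonic recording of tension changes and 30 min equilibration. Dose-response curves to arecaidine propargyl ester taken at 30 min intervals; the first is discarded and the second serves as control. Responses are expressed as % of the maximal control-curve response, with parallel tissues given only the reference agonist to check sensitivity.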

[11] = species: Cavia porcellus; assay: Intrinsic activity at muscarinic M3 receptor in guinea pig ileum assessed as effect on tissue tension changes relative to control; type: tissue-based
Outline: (§3)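 Ileum tension changes recorded isotonically after 30 min equilibration. APE curves were run at 30 min intervals; the first was discarded and the second was taken as control. Cumulative agonist curves followed, with responses expressed as % of the control maximum. Parallel reference-only tissues served as sensitivity checks.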

[12] = Agonist activity at muscarinic M1/M4 receptor in guinea pig lung assessed as effect on tissue contraction; type: functional, Cavia porcellus
[13] = Agonist activity at muscarinic M3 receptor in guinea pig ileum assessed as effect on tissue tension changes; type: functional, Cavia porcellus; outline: as §3
[14] = species: Cavia porcellus; assay: Intrinsic activity at muscarinic M1/M4 receptor in guinea pig lung assessed as effect on tissue contraction relative to control
[15] = species: Oryctolagus cuniculus; assay: Intrinsic activity at muscarinic M1/M4 receptor in New Zealanda white rabbit vas deferens assessed as effect on isometric tissue contraction relative to control; type: tissue-based
Outline: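 Vas deferens in solution with 10^-6 M yohimbine and 10^-8 M tripitramine at 30 °C, field-stimulated (0.1 ms, 2 Hz, 10-15 V). Contractions recorded isometrically after 1 h equilibration. A cumulative McN-A-343 reference curve was built, then cumulative curves to the test agonist. Responses are expressed as % of the control curve's maximum. Parallel reference-only tissues served as sensitivity checks.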

Cc1ccc([C@@H]2CCC[N+]2(C)C)o1.[I-]
pKb [1]: 5.96
Ki [2]: 5.62 µM
Ki [3]: 3.63 µM
pD2 [4]: 7.49
Ki [5]: 5.13 µM
Intrinsic activity [6]: 0.42
Ki [7]: 1.66 µM
pKb [8]: 5.9
Ki [9]: 2.69 µM
pKb [10]: 7.82

Cc1ccc([C@@H]2CCCN2C)o1
pKb [1]: <5
Ki [2]: 36.3 µM
Ki [3]: 39.8 µM
pD2 [4]: 6.6
Ki [5]: 47.9 µM
Intrinsic activity [6]: 0.47
Ki [7]: 15.8 µM
pKb [8]: <5
Ki [9]: 33.1 µM
pKb [10]: <5

CN1CCC[C@H]1c1ccco1
Intrinsic activity [11]: 0.37
Ki [2]: 43.7 µM
Ki [3]: 63.1 µM
pD2 [12]: 6.72
pD2 [13]: 5.83
pD2 [4]: 6.82
Ki [5]: 56.2 µM
Intrinsic activity [6]: 0.65
Ki [7]: 30.9 µM
Ki [9]: 52.5 µM
Intrinsic activity [14]: 0.33
Intrinsic activity [15]: 0.3

Cc1ccc(C2CCCN2C)o1 (racemic)
pKb [1]: <5
Ki [2]: 26.9 µM
Ki [3]: 21.9 µM
pD2 [4]: 6.31
Ki [5]: 24.5 µM
Intrinsic activity [6]: 0.37
Ki [7]: 14.5 µM
Ki [9]: 22.9 µM
pKb [10]: <5

Reference: ChEMBL document CHEMBL1157506, “Synthesis and pharmacological characterization of chiral pyrrolidinylfuran derivatives: the discovery of new functionally selective muscarinic agonists” (J Med Chem, 2008)
